Test results reported in ChEMBL document CHEMBL1145303, “The development of novel C-2, C-8, and N-9 trisubstituted purines as inhibitors of TNF-alpha production” (Bioorg Med Chem Lett, 2006).

Experiments:
THP-1 = test: Inhibition of LPS-stimulated TNFalpha production in THP1 cells; format: functional, cell-based; conditions: Homo sapiens
Procedure, shortened: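 Human monocytic THP-1 cells, 2.0 · 10⁵/well, cultured in duplicate, preincubated 15 min with or without a range of inhibitor concentrations. TNF-α release then stimulated with LPS at 2 µg/ml. Secreted TNF-α measured by ELISA 4 h after stimulation. Cell viability after the 4 h incubation checked by MTS assay.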

[1] = Metabolic stability in Sprague-Dawley rat liver microsomes assessed as percent loss after 4 hrs; format: ADME, Microsome; conditions: hepatocytes, in the assay text read “hepatocytes” for “liver microsomes”, read-out: Activity
Procedure, shortened: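 Plated Sprague–Dawley rat hepatocytes, not microsomes, with matrigel blank plates. Test compound incubated at 37 °C in triplicate, sampled at 0, 2 and 4 h. Samples pooled after incubation into a multi-compound set, internal standard added, reverse-phase LC/MS/MS. The compound/internal-standard area ratio at 4 h divided by the 0 h ratio gives percent loss.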

[2] = Bioavailability in rat; format: ADME, organism-based; conditions: in vivo
[3] = Half life in rat; format: ADME, organism-based; conditions: in vivo

| SMILES | IC50 (THP-1) [nM] | further results |
| --- | --- | --- |
| CCn1c(Nc2ccccc2OC)nc2cnc(Oc3c(F)cccc3F)nc21 | 2050 | – |
| CCn1c(Nc2ccc(C)cc2Cl)nc2cnc(Oc3c(F)cccc3F)nc21 | 273 | – |
| CCn1c(Nc2ccccc2O)nc2cnc(Oc3c(F)cccc3F)nc21 | 906 | – |
| CC(C)n1c(Nc2ccccc2Cl)nc2cnc(Nc3c(F)cccc3F)nc21 | 630 | – |
| CCn1c(C(=O)c2ccccc2Cl)nc2cnc(Oc3c(F)cccc3F)nc21 | 4 | metabolised at 4 h [1]: 82% |
| Cn1c(NC(=O)c2ccccc2Cl)nc2cnc(NC3CCOCC3)nc21 | > 10000 | – |
| CCn1c(Sc2ccccc2Cl)nc2cnc(Oc3c(F)cccc3F)nc21 | 14 | metabolised at 4 h [1]: 75% |
| CCn1c(Nc2ccccc2C)nc2cnc(Oc3c(F)cccc3F)nc21 | 48 | bioavailability [2]: 9%; metabolised at 4 h [1]: 56%; half-life [3]: 1.5 h |
| Cn1c(Nc2ccccc2Cl)nc2cnc(Nc3c(F)cccc3F)nc21 | 1540 | – |
| CCn1c([S+]([O-])c2ccccc2Cl)nc2cnc(Oc3c(F)cccc3F)nc21 (configuration not stated) | > 1000 | – |
| Cn1c(Nc2ccccc2Cl)nc2cnc(Nc3ccc(F)cc3F)nc21 | 6560 | – |
| CCn1c(Nc2cccc(Cl)c2Cl)nc2cnc(Oc3c(F)cccc3F)nc21 | 300 | – |
| CCn1c(C(=O)c2ccccc2F)nc2cnc(Oc3c(F)cccc3F)nc21 | 207 | – |
| CCn1c(Nc2ccccc2N)nc2cnc(Oc3c(F)cccc3F)nc21 | 473 | – |
| Cn1c(Nc2ccccc2Cl)nc2cnc(NC3CCOCC3)nc21 | 6580 | – |
| C[C@H](Nc1ncc2nc(NCc3ccccc3Cl)n(C)c2n1)C(C)(C)O | > 10000 | – |
| CCn1c(Nc2ccccc2Cl)nc2cnc(Nc3ccccc3F)nc21 | 2110 | – |

| SMILES | IC50 (THP-1) [nM] | further results |
| --- | --- | --- |
| Cn1c(Nc2ccccc2Cl)nc2cnc(Nc3ccccc3F)nc21 | 10000 | – |
| CCn1c(C(O)c2ccccc2Cl)nc2cnc(Oc3c(F)cccc3F)nc21 (configuration not stated) | 169 | – |
| CC(C)n1c(C(=O)c2ccccc2Cl)nc2cnc(Oc3c(F)cccc3F)nc21 | 650 | – |
| CCn1c(Nc2c(Cl)cccc2Cl)nc2cnc(Oc3c(F)cccc3F)nc21 | 100 | – |
| C[C@H](Nc1ncc2nc(NCCc3ccccc3Cl)n(C)c2n1)C(C)(C)O | > 10000 | – |
| CCn1c(Oc2ccccc2Cl)nc2cnc(Oc3c(F)cccc3F)nc21 | 86 | – |
| CCn1c(Nc2ccccc2F)nc2cnc(Oc3c(F)cccc3F)nc21 | 35 | metabolised at 4 h [1]: 65% |
| CC(C)n1c(Nc2ccccc2F)nc2cnc(Oc3c(F)cccc3F)nc21 | 4 | bioavailability [2]: 9%; metabolised at 4 h [1]: 61%; half-life [3]: 1.5 h |
| CCn1c(Nc2ccccc2Cl)nc2cnc(Oc3c(F)cccc3F)nc21 | 69 | – |
| CC(C)(C)n1c(Nc2ccccc2Cl)nc2cnc(Nc3c(F)cccc3F)nc21 | > 1000 | – |
| CCCCn1c(Nc2ccccc2Cl)nc2cnc(Nc3c(F)cccc3F)nc21 | 798 | – |
| Fc1cccc(F)c1Nc1ncc2nc(Nc3ccccc3Cl)n(C3CC3)c2n1 | > 1000 | – |
| CCn1c(Nc2ccc(F)cc2Cl)nc2cnc(Oc3c(F)cccc3F)nc21 | 237 | – |
| CCn1c(Nc2ccccc2Cl)nc2cnc(Nc3c(F)cccc3F)nc21 | 542 | – |
| C[C@H](Nc1ncc2nc(Nc3ccccc3Cl)n(C)c2n1)C(C)(C)O | 3170 | – |
| O=c1ncn2nc(Sc3ccc(F)cc3F)ccc2c1-c1c(Cl)cccc1Cl [NEFLAMAPIMOD] | 56 | – |
